In general, EC50 refers to the concentration needed to bring the measured effect to its halfway point. Broadly, the IC50 is the concentration at which inhibition is half-maximal. The low end stands for higher potency, the high end for lower potency.

Among the data in ChEMBL document CHEMBL3102858, “Anti-hepatitis C virus dinorditerpenes from the roots of Flueggea virosa” (J Nat Prod, 2014) are EC50, selectivity ratio and IC50 values, retold here.

One data set concerns Hepatitis C virus. Nature of the data set: Antiviral activity against HCV expressing JC1-Luc2A infected in Huh7.5 cells assessed as inhibition of viral infection after 72 hrs by luciferase reporter gene assay. Format: functional, organism-based, Hepacivirus hominis. Particulars: Huh7.5, 72 h. A digest of the protocol:
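Huh7.5 cells were preseeded at 1 × 10^4 cells/well for 24 h, then exposed to JC1-Luc2A reporter HCV (0.1 MOI) for 4 h. The inoculum was removed and the cells washed three times. Fresh medium with compounds was added. After 72 h, luciferase activity was read in cell lysates (Bright-Glo). EC50 is the concentration inhibiting HCVcc infection by 50%.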
For orientation: A reporter such as luciferase makes a cellular process visible.

A short description of data set [1]: Therapeutic index, ratio of IC50 for human Huh7.5 cells to EC50 for HCV. The data set is classed as cell-based, Huh-7. Particulars: read-out: Ratio IC50/EC50. A digest of the protocol: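 TI was calculated as IC50/EC50. IC50 came from the 72 h Huh7.5 viability assay and EC50 from the 72 h JC1-Luc2A HCVcc luciferase infection assay.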
Data set [2] is described as follows: Cytotoxicity against human Huh7.5 cells after 72 hrs. The data set is classed as cell-based. To be noted: Huh-7, 72 h. A digest of the protocol: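 Huh7.5 cells, derived from human hepatoma Huh7, were grown in DMEM with 10% heat-inactivated FBS and 1% nonessential amino acids. They were preseeded at 1 × 10^4 cells/well for 24 h, then given serial compound concentrations. Viable cells were measured after 72 h with the CellTiter 96 Aqueous One Solution kit. IC50 is the concentration inhibiting cell growth by 50%.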

Consider `Cc1cc2c(cc1O)[C@]1(C)CC[C@H](O)C(C)(C)[C@H]1C=C2`, for which, in the data set on Hepatitis C virus, the EC50 amounted to 5.6 µM. The selectivity ratio in data set [1] was determined as 9.8. This compound also registered an IC50 in data set [2] of 54.9 µM.

Take `Cc1cc2c(cc1O)[C@]1(C)CC[C@H](O)C(C)(C)[C@H]1CC2`: the EC50 in the data set with Hepatitis C virus is 12 µM. The selectivity ratio in data set [1] turned out to be 4.5. This compound also yielded an IC50 in data set [2] of 54.3 µM.

Turning to `C=C[C@]1(C)C=C2CC[C@H]3C(C)(C)[C@H](O)CC[C@]3(C)[C@H]2C[C@@H]1O`, the EC50 with Hepatitis C virus was 52.7 µM. Besides, the selectivity ratio in data set [1] was determined as 3.2. The compound also had an IC50 in data set [2] of 167 µM.

For the compound `COc1cc2c(cc1C)C=C[C@@H]1C(C)(C)[C@H](O)CC[C@@]21C`, the EC50 in the data set with Hepatitis C virus is 24.9 µM. Moreover, in data set [1], the selectivity ratio was 2.8. Inhibition in data set [2] was half-maximal at 70 µM (IC50).

For the compound `COc1cc2c(cc1CO)C=C[C@@H]1C(C)(C)[C@H](O)CC[C@@]21C`, in the data set on Hepatitis C virus, the EC50 is 27.4 µM. In addition, the selectivity ratio in data set [1] turned out to be 4.6. Also, half-maximal inhibition in data set [2] (IC50) required 125 µM.

Regarding `COc1cc2c(cc1CO)C=C[C@@H]1C(C)(C)[C@@H](O)CC[C@@]21C`, the EC50 with Hepatitis C virus is 30.5 µM. Also, the selectivity ratio in data set [1] turned out to be 4.9. For the same compound, the 50% inhibitory concentration (IC50) in data set [2] was determined as 151 µM.

`Cc1cc2c(cc1O)[C@]1(C)CCC(=O)C(C)(C)[C@H]1C=C2`: the EC50 in the data set with Hepatitis C virus came to 25.5 µM. Besides, the selectivity ratio in data set [1] is 3.4. The compound further came in with an IC50 in data set [2] of 86.5 µM.

For the compound `COc1cc2c(cc1C)C=C[C@@H]1C(C)(C)C(=O)CC[C@@]21C`, in the data set with Hepatitis C virus, the EC50 came to 47.3 µM. Also, in data set [1], the selectivity ratio was 1.7. This compound also had an IC50 in data set [2] of 81.8 µM.

For the compound `Cc1cc2c(cc1O)[C@]1(C)CCC(=O)C(C)(C)[C@H]1[C@H](O)C2`, in the data set with Hepatitis C virus, the EC50 worked out at 52.8 µM. Also, the selectivity ratio in data set [1] stood at 5.5. In data set [2], this compound displayed an IC50 of 292 µM.

Take `COc1cc2c(cc1C)[C@H]1C[C@@H]3C(C)(C)[C@H](O)CC[C@@]23CO1`: the EC50 in the data set with Hepatitis C virus came to 7.5 µM. For the same compound, the selectivity ratio in data set [1] stood at 55.9. The same compound had an IC50 in data set [2] of 419 µM.

Consider `COc1cc2c(cc1C)CC[C@@H]1C(C)(C)[C@@]3(O)CC[C@@]21CO3`, for which the half-maximal effective concentration (EC50) in the data set with Hepatitis C virus came to 6.6 µM. For the same compound, the selectivity ratio in data set [1] is 45. The compound further returned an IC50 in data set [2] of 297 µM.

Consider `C=CCc1ccc(O)c(-c2ccc(O)c(CC=C)c2)c1` [HONOKIOL], for which the concentration for a half-maximal effect (EC50) in the data set with Hepatitis C virus was determined as 9.4 µM. The selectivity ratio in data set [1] was 6.2.

Consider `C=Cc1c(C)c(O)cc2c1CC[C@@H]1C(C)(C)[C@H](O)CC[C@@]21C` [SPRUCEANOL], for which the concentration giving a half-maximal response (EC50) with Hepatitis C virus is 5 µM. Moreover, the selectivity ratio in data set [1] was found to be 10.5. In data set [2], this compound showed an IC50 of 52.4 µM.
